Assay [1] has as its system Staphylococcus aureus. The assay is described as follows: Antibacterial activity against methicillin-sensitive Staphylococcus aureus isolate 1 planktonic cells after 24 hrs by microdilution assay. Type of assay: functional. To be noted: isolate 1, 24 h. In outline: (§1)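 Planktonic cells at 1 × 10^5 CFU/mL were exposed to compound, and A580 was read at 0 h and after 24 h at 37 °C with shaking. Controls were medium plus microbes, with 1% (v/v) DMSO where the solvent was used. Relative cell number was calculated against the control. Results were confirmed by subculture in fresh medium (48 h, 37 °C) and plating. Conjugate concentrations were expressed as parent-antibiotic equivalents.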
In general terms: In broth dilution the organism is exposed to a series of concentrations in liquid medium.

Assay [2] concerns Staphylococcus aureus. Put plainly: Antibacterial activity against methicillin-sensitive Staphylococcus aureus isolate 2 planktonic cells after 24 hrs by microdilution assay. To be noted: isolate 2, 24 h. Type of assay: functional. In outline:
as §1

Assay [3] relates to Staphylococcus aureus. Put plainly: Antibacterial activity against methicillin-sensitive Staphylococcus aureus isolate 3 planktonic cells after 24 hrs by microdilution assay. To be noted: isolate 3, 24 h. Type of assay: functional. In outline: as §1
Assay [4] has as its system Staphylococcus aureus. The assay is described as follows: Antibacterial activity against methicillin-sensitive Staphylococcus aureus isolate 4 planktonic cells after 24 hrs by microdilution assay. Format: functional. The note with it: isolate 4, 24 h. In outline: as §1
Assay [5] deals with Staphylococcus aureus. The assay is described as follows: Antibacterial activity against methicillin-sensitive Staphylococcus aureus isolate 5 planktonic cells after 24 hrs by microdilution assay. To be noted: isolate 5, 24 h. Type of assay: functional. The procedure, abridged:
as §1

Assay [6] deals with Staphylococcus aureus. The assay is described as follows: Antibacterial activity against methicillin-sensitive Staphylococcus aureus isolate 6 planktonic cells after 24 hrs by microdilution assay. Type of assay: functional. To be noted: isolate 6, 24 h. The procedure, abridged:
as §1

In assay [7] the test system is Staphylococcus aureus. The assay is described as follows: Antibacterial activity against methicillin-sensitive Staphylococcus aureus ATCC 6538 planktonic cells after 24 hrs by microdilution assay. Format: functional. The note with it: ATCC 6538, 24 h. In outline:
as §1

The subject of assay [8] is Staphylococcus aureus. The assay is described as follows: Antibacterial activity against methicillin-resistant Staphylococcus aureus MR4-CIPS planktonic cells after 24 hrs by microdilution assay. Format: functional. The procedure, abridged: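 Broth microdilution: 100 µL of 1 × 10^5 CFU/mL inoculum with graded compound concentrations, read at 580 nm before and after 24 h at 37 °C with shaking to prevent biofilm formation. Relative cell number is taken against medium + microbes controls, with 1% DMSO in the ciprofloxacin control. Growth is confirmed by 48 h subculture in fresh medium and by plating. MIC is expressed as parent-antibiotic equivalents.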

Assay [9] deals with Staphylococcus aureus. Put plainly: Antibacterial activity against methicillin-sensitive Staphylococcus aureus isolate 1 planktonic cells at 5 mg after 24 hrs by disc diffusion test. Details: dose or concentration left out as unconfirmed. To be noted: isolate 1, 24 h, read-out: DIZ.
The test system of assay [10] is Staphylococcus aureus. The assay is described as follows: Antibacterial activity against methicillin-sensitive Staphylococcus aureus isolate 2 planktonic cells at 5 mg after 24 hrs by disc diffusion test. The note with it: isolate 2, 24 h, read-out: DIZ. Details: dose or concentration left out as unconfirmed. A general note: Agar diffusion results depend on both activity and mobility in agar.

Assay [11] deals with Staphylococcus aureus. The assay is described as follows: Antibacterial activity against methicillin-sensitive Staphylococcus aureus isolate 3 planktonic cells at 5 mg after 24 hrs by disc diffusion test. On the set-up: dose or concentration left out as unconfirmed. The note with it: isolate 3, 24 h, read-out: DIZ.
Assay [12] has as its system Staphylococcus aureus. Put plainly: Antibacterial activity against methicillin-sensitive Staphylococcus aureus isolate 4 planktonic cells at 5 mg after 24 hrs by disc diffusion test. Details: dose or concentration left out as unconfirmed. The note with it: isolate 4, 24 h, read-out: DIZ.
Assay [13] has as its system Staphylococcus aureus. The assay is described as follows: Antibacterial activity against methicillin-sensitive Staphylococcus aureus isolate 5 planktonic cells at 5 mg after 24 hrs by disc diffusion test. On the set-up: dose or concentration left out as unconfirmed. To be noted: isolate 5, 24 h, read-out: DIZ.
For assay [14], the system named is Staphylococcus aureus. Put plainly: Antibacterial activity against methicillin-sensitive Staphylococcus aureus isolate 6 planktonic cells at 5 mg after 24 hrs by disc diffusion test. On the set-up: dose or concentration left out as unconfirmed. To be noted: isolate 6, 24 h, read-out: DIZ.
Assay [15] has as its system Staphylococcus aureus. The assay is described as follows: Antibacterial activity against methicillin-resistant Staphylococcus aureus MR4-CIPS planktonic cells at 5 mg after 24 hrs by disc diffusion test. To be noted: read-out: DIZ. On the set-up: dose or concentration left out as unconfirmed.
Assay [16] concerns Staphylococcus aureus. The assay is described as follows: Bactericidal activity against Staphylococcus aureus ATCC 6538 biofilm using hydroxyapatite as substrate assessed as reduction in colony forming units after 24 hrs. Type of assay: functional. In outline:
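Biofilms were started from a 1 McFarland suspension, allowed to adhere 4 h at 37 °C on HA discs or polystyrene well bottoms, then rinsed. They were exposed 24 h at 37 °C to TSB containing 0.24–125 mg/L compound. Cells were detached in 0.5% saponin by 1 min vortexing, serially diluted and plated on Columbia (S. aureus) or MacConkey (P. aeruginosa) agar, 37 °C, 24 h. Read-out was mean CFU/mm² ± SEM; HA area was measured by X-ray tomography.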

The subject of assay [17] is Pseudomonas aeruginosa. Put plainly: Bactericidal activity against Pseudomonas aeruginosa ATCC 15442 biofilm using hydroxyapatite as substrate assessed as reduction in colony forming units at 8 ug/ml at pH 4.8 to 7.4 after 24 hrs. Format: functional.
Assay [18] concerns Staphylococcus aureus. The assay is described as follows: Antibiofilm activity against Staphylococcus aureus ATCC 6538 assessed as CFU counts at 100 ug/mL pretreated with HA for 24 hrs followed by organism inoculation measured after 24 hrs (reference value: 8.1 x 10^10CFU). Type of assay: functional. The procedure, abridged: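 HA discs were soaked 24 h at 37 °C in 2 mL compound solution, with DMSO or phosphate-buffer controls, then rinsed 3× with sterile water. Discs were inoculated with 2 mL of 0.5 McFarland S. aureus ATCC 6538 for biofilm formation. Biofilm CFU were counted after 24 h growth.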

Assay [19] has as its system Staphylococcus aureus. The assay is described as follows: Antibiofilm activity against Staphylococcus aureus ATCC 6538 assessed as CFU counts at 200 ug/mL pretreated with HA for 24 hrs followed by organism inoculation measured after 24 hrs (reference value: 8.1 x 10^10CFU). Type of assay: functional.
The test system of assay [20] is Staphylococcus aureus. Put plainly: Antibiofilm activity against Staphylococcus aureus ATCC 6538 assessed as CFU counts at 400 ug/mL pretreated with HA for 24 hrs followed by organism inoculation measured after 24 hrs (reference value: 8.1 x 10^10CFU). Type of assay: functional.
Assay [21] concerns Aggregatibacter actinomycetemcomitans. The assay is described as follows: Antibiofilm activity against Aggregatibacter actinomycetemcomitans D7S-1 serotype A at 5 mg after 24 hrs by disc diffusion assay. The note with it: read-out: DIZ. Type of assay: functional.
Assay [22] has the same test system. Put plainly: Antibiofilm activity against Aggregatibacter actinomycetemcomitans D7S-1 serotype A after 24 hrs by microdilution assay. Format: functional.
For assay [23] the test system is unchanged. Put plainly: Antibiofilm activity against Aggregatibacter actinomycetemcomitans infected in jawbone peri-implant osteomyelitis Sprague-Dawley rat model assessed as bacterial count in bone per gram at 10 mg/kg, ip administered 3 times per week measured after 1 week post pharmacotherapy relative to control. Format: functional. In outline: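 Rats carried two titanium implants each, preinoculated with A. actinomycetemcomitans D7S-1 biofilm (10^9 CFU), placed bilaterally in palatal bone. One week after surgery, randomized groups received i.p. doses in sterile saline; the negative control was endotoxin-free saline. One week after treatment, 1 cm² peri-implant tissue and bone were homogenized in 0.5% saponin, serially diluted 10-fold and spread-plated on modified TSB (37 °C, 5% CO2, 48 h). Read-out was CFU/g and mean log10 reduction; analysts were blinded.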

Assay [24] deals with Staphylococcus aureus. Put plainly: microbe, parasite or virus in culture. On the set-up: dose or concentration left out as unconfirmed. The note with it: ATCC 6538, 24 h, read-out: DIZ.
Assay [25] relates to Staphylococcus aureus. The assay is described as follows: Antibiofilm activity against Staphylococcus aureus ATCC 6538 assessed as reduction in bacterial adherence to HA at 15.6 to 250 ug/ml pretreated with HA for 24 hrs followed by organism inoculation measured after 24 hrs. Format: functional. In outline:
(§2)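 HA spherules (final 10 mg/mL) in TSB were preincubated 24 h at 37 °C with shaking with compound (final 0.12–250 mg/L), then pelleted and the supernatant discarded. They were inoculated with 1 mL S. aureus at 10^5 CFU/mL. A580 was read at 0 and 24 h (37 °C, shaking) against controls without spherules and spherules without compound; spherules were also plated for CFU.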

Assay [26] has as its system Staphylococcus aureus. Put plainly: Antibiofilm activity against Staphylococcus aureus ATCC 6538 assessed as reduction in bacterial adherence to HA at 0.24 to 7.8 ug/ml pretreated with HA for 24 hrs followed by organism inoculation measured after 24 hrs. Type of assay: functional. In outline: as §2
Assay [27] has as its system Staphylococcus aureus. The assay is described as follows: Bactericidal activity against Staphylococcus aureus ATCC 6538 biofilm using hydroxyapatite as substrate assessed as reduction in colony forming units at 0.24 to 250 ug/ml after 24 hrs. Format: functional.

≈ marks a conversion by molar mass, not a printed value. Calls of active or inactive are those of the source. The rule behind the calls is not given here.

In the case of `O=C(O)c1cn(C2CC2)c2cc(N3CCNCC3)c(F)cc2c1=O` [CIPROFLOXACIN], the MIC in [1] is 1 µg/mL (≈ 3.02 µM); in [2], 0.25 µg/mL (≈ 0.754 µM); in assay [3] it was 0.25 µg/mL (≈ 0.754 µM); in assay [4] it was 1 µg/mL (≈ 3.02 µM); in assay [5] it was 0.5 µg/mL (≈ 1.51 µM); in [6], 1 µg/mL (≈ 3.02 µM). For the same molecule, the MIC in [7] and in [8] was 1 µg/mL (≈ 3.02 µM) in each case. Also, the zone of inhibition in assay [9], in assay [10], in assay [11], in assay [12], in assay [13] and in assay [14] was 25 to 40 mm in each case. Further, the zone of inhibition in assay [15] and in [24] was 25 to 40 mm each time. The MBIC90 in assay [16] came out at 8 µg/mL. The result in assay [17] was inactive. Moreover, the result in [18], in assay [19] and in [20] was Active. In addition, the zone of inhibition at 5000 µg/disc in [21] was over 40 mm. The same molecule returned an MIC90 in [22] of 2 µg/mL (≈ 6.04 µM). Also, in assay [23], the Activity worked out at 90%.
For `O=C(O)c1cn(C2CC2)c2cc(N3CCN(C(=O)c4ccc(CC(P(=O)(O)O)P(=O)(O)O)cc4)CC3)c(F)cc2c1=O`, the minimal inhibitory concentration (MIC) in [1] came to 31.2 µg/mL (≈ 50 µM); in assay [2], 31.2 µg/mL (≈ 50 µM); in assay [3], 15.6 µg/mL (≈ 25 µM); in [4], 62.5 µg/mL (≈ 100 µM); in assay [5], 7.8 µg/mL (≈ 12.5 µM); in assay [6] it was 15.6 µg/mL (≈ 25 µM). The same molecule had an MIC in assay [7] of 62.5 µg/mL (≈ 100 µM). Also, the outcome in [25], in assay [26] and in assay [27] was inactive.

The MIC is the lowest concentration that inhibits growth of the organism.

The values are drawn from ChEMBL document CHEMBL4014261, “Design, Synthesis, and Antimicrobial Evaluation of a Novel Bone-Targeting Bisphosphonate-Ciprofloxacin Conjugate for the Treatment of Osteomyelitis Biofilms” (J Med Chem, 2017).
